According to ChEMBL document CHEMBL1123570, “Potent vasopressin antagonists modified at the carboxy-terminal tripeptide tail” (J Med Chem, 1987):
Bridge positions count the residues as written; N and C are the ends. Square brackets hold non-standard residues; d marks the D form. Peptide text beside a SMILES is read from it. Mpa = O=C(O)CCS

Target: Vasopressin V2 receptor (Sus scrofa) (UniProt P32307)
Assay: Affinity towards vasopressin receptor in porcine renal medullary membrane using [3H]LVP
Format: cell membranes
Conditions: Renal medulla
In short: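 Pig kidney medullary membrane preparation; displacement of [³H]LVP binding. IC50 taken as the ligand concentration giving 50% inhibition of binding; Kbind calculated by the competitive-inhibition equation Kbind = IC50/(1 + L/KD), with KD the dissociation constant of [³H]LVP.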

Chain of Vasopressin V2 receptor (Sus scrofa) (P32307 whole entry): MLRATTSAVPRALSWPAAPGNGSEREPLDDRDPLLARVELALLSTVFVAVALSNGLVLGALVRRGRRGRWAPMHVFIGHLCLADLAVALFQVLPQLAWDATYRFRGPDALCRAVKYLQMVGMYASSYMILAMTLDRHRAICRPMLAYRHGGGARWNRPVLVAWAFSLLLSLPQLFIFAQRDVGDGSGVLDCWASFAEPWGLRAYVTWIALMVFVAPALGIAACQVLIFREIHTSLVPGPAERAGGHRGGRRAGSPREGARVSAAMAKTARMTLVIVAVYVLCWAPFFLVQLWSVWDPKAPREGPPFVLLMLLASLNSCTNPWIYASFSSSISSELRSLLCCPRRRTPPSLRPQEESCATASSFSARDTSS

CC(C)[C@@H]1NC(=O)[C@H](Cc2ccccc2)NC(=O)[C@H](Cc2ccc(O)cc2)NC(=O)CCSSC[C@@H](C(=O)N[C@@H](CCCN=C(N)N)C(=O)N[C@@H](CCCN=C(N)N)C(N)=O)NC(=O)[C@H](CC(N)=O)NC1=O ([Mpa]YFVNCRR-NH2; disulfide 1-6)
K bind: > 1000 nM
